In brackets after ≈: the same amount, converted by molar mass.
Key:
[1] = tested on: Pseudomonas aeruginosa; test: In vivo efficacy against Pseudomonas aeruginosa infections in mice; type: functional; conditions: Pseudomonas aeruginosa; read-out: MIC
[2] = tested on: Pseudomonas aeruginosa; test: In vivo efficacy against Pseudomonas aeruginosa infected mice treated at 1 hr and 5 hr post infection; type: functional; conditions: Pseudomonas aeruginosa; read-out: ED50
[3] = tested on: Serratia marcescens; test: Antibacterial activity against Serratia marcescens SE3; type: functional; conditions: Serratia marcescens; read-out: MIC
[4] = tested on: Enterobacter cloacae; test: Antibacterial activity against Enterobacter cloacae 265A; type: functional; conditions: Enterobacter cloacae; read-out: MIC
[5] = tested on: Canis familiaris; test: Percent of dose in dogs urine at the dose of 60 mg/kg.; type: functional, Canis lupus familiaris
In short: (§1)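 Overnight-fasted female mongrel dogs with a Foley bladder catheter; bolus into the cephalic vein. Plasma and urine collected before dosing and over 24 h after. Antibacterial activity measured by microbiological assay.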

[6] = tested on: Streptococcus pneumoniae; test: Antibacterial activity against Streptococcus pneumoniae; type: functional; conditions: Streptococcus pneumoniae; read-out: MIC
[7] = tested on: Escherichia coli; test: Antibacterial activity against Escherichia coli EC14; type: functional; conditions: Escherichia coli; read-out: MIC
[8] = tested on: Klebsiella pneumoniae; test: Antibacterial activity against Klebsiella pneumoniae X26; type: functional; conditions: Klebsiella pneumoniae; read-out: MIC
[9] = tested on: Pseudomonas aeruginosa; test: Antibacterial activity against Pseudomonas aeruginosa PS18; type: functional; conditions: Pseudomonas aeruginosa; read-out: MIC
[10] = tested on: Enterococcus faecium; test: Antibacterial activity against Enterococcus faecium; type: functional; conditions: Enterococcus faecium; read-out: MIC
[11] = tested on: Pseudomonas aeruginosa; test: Antibacterial activity against Pseudomonas aeruginosa X528; type: functional; conditions: Pseudomonas aeruginosa; read-out: MIC
[12] = tested on: Staphylococcus aureus; test: In vivo efficacy against Staphylococcus aureus infected mice treated at 1 hr and 5 hr post infection; type: functional; conditions: Staphylococcus aureus; read-out: ED50
[13] = tested on: Escherichia coli; test: In vivo efficacy against Escherichia coli infections in mice; type: functional; conditions: Escherichia coli; read-out: MIC
[14] = tested on: Enterobacter cloacae; test: Antibacterial activity against Enterobacter cloacae EB5; type: functional; conditions: Enterobacter cloacae; read-out: MIC
[15] = tested on: Staphylococcus aureus; test: Antibacterial activity against penicillin G resistance Staphylococcus aureus; type: functional; conditions: Staphylococcus aureus; read-out: MIC
[16] = tested on: Staphylococcus aureus; test: Antibacterial activity against penicillin G susceptible Staphylococcus aureus; type: functional; conditions: Staphylococcus aureus; read-out: MIC
[17] = Terminal half life in dogs at the dose of 60 mg/kg.; type: ADME, organism-based, Canis lupus familiaris; set-up: dose 60 mg/kg; conditions: dog, in vivo; in short: as §1
[18] = tested on: Escherichia coli; test: Antibacterial activity against Escherichia coli TEM; type: functional; conditions: Escherichia coli; read-out: MIC
[19] = tested on: Streptococcus pyogenes; test: Antibacterial activity against Streptococcus pyogenes; type: functional; conditions: Streptococcus pyogenes; read-out: MIC
[20] = tested on: Klebsiella pneumoniae; test: microbe, parasite or virus in culture; type: functional; conditions: Klebsiella pneumoniae; read-out: MIC
[21] = tested on: Escherichia coli; test: In vivo efficacy against Escherichia coli infected mice treated at 1 hr and 5 hr post infection; type: functional; conditions: Escherichia coli; read-out: ED50
[22] = tested on: Staphylococcus aureus; test: In vivo efficacy against Staphylococcus aureus infections in mice; type: functional; conditions: Staphylococcus aureus; read-out: MIC
[23] = species: Cavia porcellus; test: In vitro relative anticholinergic activity in isolated guinea pig trachea; type: functional; conditions: read-out: pA2 (converted)
In short: (§2)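 Guinea pig trachea in Krebs' solution at 37.5 °C, 95% O2/5% CO2, pH 7.4, 2 g resting tension. Cumulative carbachol log dose-response curve (3-fold steps) run before and 30 min after adding antagonist at 1 mM. […] Tukey test on log2 dose ratios.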

[24] = species: Cavia porcellus; test: In vitro relative anticholinergic potential in isolated guinea pig trachea; type: functional; in short: as §2
[25] = In vitro dose required for anticholinergic activity in isolated guinea pig trachea; type: functional
[26] = tested on: Staphylococcus aureus; test: In vitro relative hydrolysis rate against Staphylococcus aureus; type: functional
In short: (§3)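 Spectrophotometric hydrolysis at 265 nm, substrate exposed to partially purified cell-free β-lactamase preparations; rate expressed as percentage of the cephaloridine rate.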

[27] = tested on: Escherichia coli; test: In vitro relative hydrolysis rate against Escherichia coli IIIa; type: functional; in short: as §3
[28] = tested on: Pseudomonas aeruginosa; test: In vitro relative hydrolysis rate against Pseudomonas Id; type: functional; in short: as §3
[29] = tested on: Enterobacter cloacae; test: In vitro relative hydrolysis rate against Enterobacter Ia; type: functional; in short: as §3
[30] = tested on: Klebsiella pneumoniae; test: In vitro relative hydrolysis rate against Klebsiella IV; type: functional; in short: as §3

Compound	MIC [1] [µg/mL]	ED50 [2] [mg/kg]	MIC [3] [µg/mL]	MIC [4] [µg/mL]	MIC [6] [µg/mL]	MIC [7] [µg/mL]	MIC [8] [µg/mL]	MIC [9] [µg/mL]	MIC [10] [µg/mL]	MIC [11] [µg/mL]	ED50 [12] [mg/kg]	MIC [13] [µg/mL]	MIC [14] [µg/mL]	MIC [15] [µg/mL]	MIC [16] [µg/mL]	MIC [18] [µg/mL]	MIC [19] [µg/mL]	MIC [20] [µg/mL]	ED50 [21] [mg/kg]	MIC [22] [µg/mL]	other results
CO/N=C(\C(=O)N[C@@H]1C(=O)N2C(C(=O)[O-])=C(C[n+]3ccc4occc4c3)CS[C@H]12)c1csc(N)n1	4 (≈ 7.77 µM)	18	0.03 (≈ 0.0583 µM)	4 (≈ 7.77 µM)	< 0.008	0.015 (≈ 0.0292 µM)	0.015 (≈ 0.0292 µM)	2 (≈ 3.89 µM)	> 128	1 (≈ 1.94 µM)	< 0.6	0.015 (≈ 0.0292 µM)	0.06 (≈ 0.117 µM)	4 (≈ 7.77 µM)	0.5 (≈ 0.972 µM)	0.03 (≈ 0.0583 µM)	< 0.008	4 (≈ 7.77 µM)	< 0.6	1 (≈ 1.94 µM)	Percent of dose recovered in urine [5]: 94%; half-life [17]: 1.33 h
CO/N=C(\C(=O)N[C@@H]1C(=O)N2C(C(=O)[O-])=C(C[n+]3ccc4sc(C)cc4c3)CS[C@H]12)c1csc(N)n1			0.06 (≈ 0.11 µM)	4 (≈ 7.34 µM)	< 0.008	0.015 (≈ 0.0275 µM)	< 0.008	8 (≈ 14.7 µM)	> 128	2 (≈ 3.67 µM)			0.06 (≈ 0.11 µM)	4 (≈ 7.34 µM)	0.5 (≈ 0.918 µM)	0.015 (≈ 0.0275 µM)	< 0.008	1 (≈ 1.84 µM)			Percent of dose recovered in urine [5]: 64%; half-life [17]: 1.67 h
CO/N=C(\C(=O)N[C@@H]1C(=O)N2C(C(=O)[O-])=C(C[n+]3ccccc3)CS[C@H]12)c1csc(N)n1	16 (≈ 33.7 µM)	14.4	0.25 (≈ 0.527 µM)	2 (≈ 4.21 µM)	0.03 (≈ 0.0632 µM)	0.03 (≈ 0.0632 µM)	0.03 (≈ 0.0632 µM)	4 (≈ 8.43 µM)	> 128	2 (≈ 4.21 µM)	0.8	0.06 (≈ 0.126 µM)	0.06 (≈ 0.126 µM)	2 (≈ 4.21 µM)	1 (≈ 2.11 µM)	0.03 (≈ 0.0632 µM)	0.03 (≈ 0.0632 µM)	4 (≈ 8.43 µM)	0.07	1 (≈ 2.11 µM)	Kb [23]: 490 µM; Percent of dose recovered in urine [5]: 94%; RAP [24]: 9; Dose ratio [25]: 3.04; half-life [17]: 1.67 h
CO/N=C(\C(=O)N[C@@H]1C(=O)N2C(C(=O)[O-])=C(C[n+]3cccc4sccc43)CS[C@H]12)c1csc(N)n1	2 (≈ 3.77 µM)	9.3	0.125 (≈ 0.236 µM)	4 (≈ 7.54 µM)	0.03 (≈ 0.0565 µM)	0.06 (≈ 0.113 µM)	0.03 (≈ 0.0565 µM)	4 (≈ 7.54 µM)	128 (≈ 241 µM)	2 (≈ 3.77 µM)	0.6	0.03 (≈ 0.0565 µM)	0.25 (≈ 0.471 µM)	4 (≈ 7.54 µM)	0.5 (≈ 0.942 µM)	0.06 (≈ 0.113 µM)	0.015 (≈ 0.0283 µM)	1 (≈ 1.88 µM)	0.04	1 (≈ 1.88 µM)	Hydrolysis rate [26]: 6.2; Hydrolysis rate [27]: 0.2; Hydrolysis rate [28]: 0.2; Hydrolysis rate [29]: 0.2; Hydrolysis rate [30]: 0.7
CO/N=C(\C(=O)N[C@@H]1C(=O)N2C(C(=O)[O-])=C(C[n+]3ccc4ccsc4c3)CS[C@H]12)c1csc(N)n1	4 (≈ 7.54 µM)	9.5	0.03 (≈ 0.0565 µM)	8 (≈ 15.1 µM)	< 0.008	0.015 (≈ 0.0283 µM)	0.015 (≈ 0.0283 µM)	4 (≈ 7.54 µM)	> 128	2 (≈ 3.77 µM)	0.4	< 0.008	0.06 (≈ 0.113 µM)	4 (≈ 7.54 µM)	1 (≈ 1.88 µM)	0.03 (≈ 0.0565 µM)	< 0.008	4 (≈ 7.54 µM)	0.02	1 (≈ 1.88 µM)	Hydrolysis rate [26]: 7.1; Hydrolysis rate [27]: 0.2; Hydrolysis rate [28]: 0.4; Hydrolysis rate [29]: 0.7; Hydrolysis rate [30]: 6.9

From ChEMBL document CHEMBL1124865, “Synthesis and biological evaluation of a series of parenteral 3'-quaternary ammonium cephalosporins” (J Med Chem, 1990)
